# Most compounds without a hit are left out; they make up all but 1.8% or so of the library.
# CHRM4 agonist = agonists of human muscarinic M4 receptor (CHRM4); P08173; CHO-K1 hM4/Gqi5, Fluo-8 calcium fluorescence; vehicle 0%, full acetylcholine response 100%; activation, % at 3 µM; 360,000 compounds, 0.14% hits;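 active = activation above the run mean over all test wells plus 3 SD, cut at about 32% in these data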;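 note: peak over basal fluorescence ratio per well then scaled between controls; 0% = DMSO wells and 100% = acetylcholine at EC100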
# CHRM5 PAM = CHRM5 positive allosteric modulation; P08912; CHO-K1 hM5, Fluo-8 calcium, ACh EC20 PAM; 0% = ACh EC20, 100% = ACh EC100; 360,000 compounds, 0.3% hits; activation, % at 3 µM;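 active = activation above the run cutoff, the mean activation of all test compounds plus 3 SD, cut at about 18% in these data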
# Target sequence (P08912 whole entry, looked up): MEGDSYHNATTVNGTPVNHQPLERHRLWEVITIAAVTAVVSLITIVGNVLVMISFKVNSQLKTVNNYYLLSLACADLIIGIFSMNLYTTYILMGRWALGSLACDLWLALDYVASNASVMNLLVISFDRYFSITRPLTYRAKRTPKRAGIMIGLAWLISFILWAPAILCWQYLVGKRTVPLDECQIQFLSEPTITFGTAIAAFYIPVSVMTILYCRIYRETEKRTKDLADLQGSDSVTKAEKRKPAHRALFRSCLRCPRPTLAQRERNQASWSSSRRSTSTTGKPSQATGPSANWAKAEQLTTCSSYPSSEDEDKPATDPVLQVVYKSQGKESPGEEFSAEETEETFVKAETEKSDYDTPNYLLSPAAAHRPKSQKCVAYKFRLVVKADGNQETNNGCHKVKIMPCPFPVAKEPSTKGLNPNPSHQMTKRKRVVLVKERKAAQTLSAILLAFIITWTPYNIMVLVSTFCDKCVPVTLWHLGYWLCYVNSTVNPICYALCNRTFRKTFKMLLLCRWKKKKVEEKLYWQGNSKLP
#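 Assay system: CHO-K1 hM5 cells. Also added: acetylcholine at EC20 concentration, added after compound. Dosing: 3 µM, single dose. Times: compound preincubation 140 s before EC20 acetylcholine addition. Signal: Fluo-8 calcium fluorescence. Measure: % activation relative to EC20 and EC100 ACh responses. Repeats: singlicate, one well per test compound.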
# CHRM5 antagonist = CHRM5 antagonism in calcium assay; CHO-hM5 cells, Fluo-8 calcium fluorescence, ACh EC80; 360,000 compounds, 0.59% hits; inhibition, % at 3 µM; P08912;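 active = inhibition above a per-plate cutoff, the mean of that plate's test compounds plus 3 SD, cut at about 27% in these data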;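 note: 0% = acetylcholine EC80 with DMSO and 100% = DMSO without agonist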
# M5 ag = agonists of human muscarinic M5 receptor (CHRM5); activation, % at 3 µM; P08912; AID 624037; 360,000 compounds, 0.19% hits; CHO-K1 hM5 cells, Fluo-8 calcium fluorescence; 0% DMSO wells, 100% maximal acetylcholine response;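 active = activation above the run's mean over test compounds plus 3 SD, cut at about 23% in these data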;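 note: signal is peak over basal fluorescence ratio across the kinetic read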
# M4 PAM = CHRM4 positive allosteric modulation; P08173; CHO-K1 hM4/Gqi5, Fluo-8 calcium fluorescence, ACh EC20; 0% = ACh EC20, 100% = maximal ACh; activation, % at 3 µM; 360,000 compounds, 0.4% hits; AID 624126;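 active = activation above its plate's cutoff, the mean activation of sample wells plus 3 SD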
# M4 antag = blocks acetylcholine activation of human M4 receptor. inhibition, % at 3 µM. CHO-hM4 cells, ACh EC80, Fluo-8 calcium fluorescence. P08173. 360,000 compounds, 0.73% hits. AID 624125;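 active = inhibition above its plate's cutoff, the mean inhibition of sample wells plus 3 SD, cut at about 27% in these data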;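 note: 0% = acetylcholine EC80 with DMSO and 100% = DMSO without agonist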
# * = called active by the depositor.
SMILES,CHRM4 agonist,CHRM5 PAM,CHRM5 antagonist,M5 ag,M4 PAM,M4 antag
O=C(O)C1CCC(=O)N(C2CCCCC2)C1c1ccccc1Cl (stereo unspecified),0.5,18.6*,-10.4,2.0,15.3,0.2
Nn1c(SCc2ccccc2F)nnc1-c1ccccn1,0.0,8.2,3.0,0.6,-4.1,-2.8
O=C(NCC1CCCO1)c1cccc(S(=O)(=O)N(Cc2ccccc2)c2ccccc2)c1 (stereo unspecified),1.8,-3.6,1.2,-3.9,5.1,-23.9
COc1cccc(OC)c1C(=O)Nc1ccccc1C(=O)N1CCOCC1,1.1,-12.7,33.0*,-5.0,-0.2,-1.3
O=C1NC(=O)C2(N1)c1ccccc1-c1ccccc12,-0.1,3.7,9.3,-0.1,-0.8,-1.4
O=C(NCCN1CCC(n2c(=O)[nH]c3ccccc32)CC1)C(c1ccccc1)c1ccccc1,5.4,-24.0,36.7*,-4.0,-12.1,15.7
CCOC(=O)c1ccc(NC(=O)c2ncn3c2C(=O)N[C@H](C)C3)cc1,-0.1,-3.8,-7.3,0.6,17.0*,-23.3
Cc1c(Br)c([N+](=O)[O-])nn1CC(=O)NCCc1c[nH]c2ccccc12,15.8,-17.9,24.6,-5.0,-20.6,11.3
N#Cc1cccnc1N1CCC(C(N)=O)CC1,6.7,-6.7,15.3,0.1,-5.3,9.0
CC(C)(C)NCCC(O)c1cc(C(F)(F)F)nc2c(C(F)(F)F)cccc12 (stereo unspecified),14.4,4.9,2.5,3.9,-2.7,-2.4
Cc1ccc(C(C)C)cc1NC(=O)Nc1ccc([N+](=O)[O-])cc1,18.8,-15.8,28.1*,7.3,-14.3,20.3
O=C(CS(=O)(=O)c1ccccc1)Nc1ccc(Br)cn1,0.8,19.7*,-7.5,-0.2,10.3,11.7
COc1ccc(N2CCN(S(=O)(=O)CCNC(=O)c3ccc(Br)o3)CC2)cc1,7.9,14.0,-14.6,3.2,-1.8,-16.1
CCN(CC)c1ccc2nc3ccc(N)cc3[n+](-c3ccccc3)c2c1,2.9,4.4,4.3,-6.3,-2.3,6.0
CCSc1nnc(NC(=O)CCNC(=O)c2ccccc2Cl)s1,1.2,-6.0,9.7,2.7,5.8,-3.4
COC(=O)c1sccc1NC(=O)Nc1cc(C)cc(C)c1,-2.1,-9.6,28.9*,-6.4,-3.6,15.7
CCO[C@H]1OC(C(=O)N2CCN(Cc3ccc4c(c3)OCO4)CC2)=C[C@@H](C2CC2)[C@@H]1CCCO,1.9,1.4,8.8,0.8,3.6,-1.2
CC(=O)Nc1ccc(Nc2c3c4c(cccc4n(C)c2=O)C(=O)c2ccccc2-3)cc1,7.7,-8.0,3.4,1.7,-8.7,4.9
Cc1ccnn1-c1ccc(C(=O)NCc2ccccc2CN2CCOCC2)cc1,5.5,-3.0,10.9,4.6,-3.3,2.5
COc1ccc(N(CC(=O)N2CCN(c3ccc(F)cc3)CC2)S(=O)(=O)c2c(C)noc2C)cc1,2.4,-4.8,7.5,-5.1,-2.5,6.1
COc1cccc(NC(=O)CN2C(=O)C(c3ccc(C)cc3)=NC23CCCCCC3)c1,-0.6,-5.6,7.5,0.1,0.0,5.1
Cc1cc(C)nc(Nc2ncc(O)n2-c2ccccc2)n1,0.9,0.8,2.3,0.5,-6.6,8.9
CCN(CC)CC#CCOC(c1ccccc1)c1ccccc1,-1.3,-32.1,21.6,-13.2,-24.0,30.4*
O=C1N[C@@H](Cc2c[nH]c3ccccc23)COC(=O)[C@@H](Cc2ccc(F)cc2)C/C=C\C[C@H]1CC(=O)N(CCO)Cc1ccccc1,10.6,-15.8,22.1,1.2,5.4,28.3*
CCCc1cc(C(=O)NNC(=S)NC2CCCCC2)cs1,3.7,3.5,4.1,-1.1,18.1*,1.5
Cc1cccc(OCC(=O)Oc2ccc(Cl)cc2)c1,2.5,4.3,2.2,0.1,9.1,-3.4
Cc1ccccc1N1Cc2ccccc2C1=O,0.9,4.0,-3.7,-0.2,2.0,-13.1
CC1Cc2nc(SCC(=O)c3ccccc3)n(Cc3ccccc3)c(=O)c2S1 (stereo unspecified),4.1,-4.9,1.1,-4.3,-5.0,-2.5
O=C1CC(=O)CC(c2ccccc2)C1,0.6,-2.1,-3.2,1.9,-1.9,-2.2

# Screening results: PubChem BioAssay, The Scripps Research Institute Molecular Screening Center
